High-throughput results (PubChem)
RanGTP-Impb inh – inhibitors of RanGTP-importin-beta interaction, primary screen, biochemical, FRET, CFP-Ran, YFP-importin-beta, homogeneous; cell-free CFP-Ran/YFP-importin-beta FRET ratio; inhibition, % (concentration not given with the values); 300,000 compounds, 1.1% hits;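 active means more than half of the replicate wells show a fall in the fluorescence ratio signal beyond about 16%, limit read from the data, passing the limit was not always enough; inconclusive means exactly half of the replicate wells pass the set limit; inactive means fewer than half of replicates pass the limit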;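 further: 0% = DMSO wells and 100% = Ran loaded with GDP instead of GTP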
Hck Nef HTS – inhibitors of human Hck kinase activated by Nef. P08631. Recombinant Hck-YEEI plus Nef, Z-Lyte FRET kinase assay. inhibition, % at 20 µM. 220,000 compounds, 0.68% hits;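 active means Hck-Nef kinase inhibition above about 50%, limit read from the data; inactive means inhibition below that limit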;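 further: 0% = DMSO with Hck plus Nef and 100% = Hck alone without Nef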
Target sequence (P08631 whole entry, looked up): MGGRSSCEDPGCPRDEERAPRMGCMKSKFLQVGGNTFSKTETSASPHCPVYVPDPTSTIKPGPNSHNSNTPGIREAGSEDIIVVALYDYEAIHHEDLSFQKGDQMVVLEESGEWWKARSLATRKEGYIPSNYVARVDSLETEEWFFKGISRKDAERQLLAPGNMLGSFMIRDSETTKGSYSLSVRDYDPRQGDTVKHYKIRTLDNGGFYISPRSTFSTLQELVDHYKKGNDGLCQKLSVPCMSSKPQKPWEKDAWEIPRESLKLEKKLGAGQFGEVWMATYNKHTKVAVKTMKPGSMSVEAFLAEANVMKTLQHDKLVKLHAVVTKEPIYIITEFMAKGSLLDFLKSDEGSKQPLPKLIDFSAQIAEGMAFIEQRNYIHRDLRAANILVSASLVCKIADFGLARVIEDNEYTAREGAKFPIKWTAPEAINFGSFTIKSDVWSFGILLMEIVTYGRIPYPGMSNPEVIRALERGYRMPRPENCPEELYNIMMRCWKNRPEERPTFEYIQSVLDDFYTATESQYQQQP
Runt-SMMHC FRET – blocks binding of human RUNX1 Runt domain to CBFb-SMMHC | Cerulean-Runt/Venus-CBFb-SMMHC FRET ratio 530/480, 1 h | inhibition, % at 20 µM | 220,000 compounds, 0.74% hits | AID 1434;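 active means mean inhibition across duplicate retests at 20 µM reaching about 50%, limit read from the data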;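 further: 0% = DMSO wells and 100% = wells with excess untagged CBFb-SMMHC; inhibitors lower the FRET ratio by blocking Runt binding to CBFb-SMMHC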
CaV13 FRET inh – Primary screen for inhibitors of IQ motif and Ca2+-dependent inactivation inhibitor domain binding in CACNA1D, Förster resonance energy transfer in living cells, …. HEK cells, CFP/YFP FRET ICDI-IQ, plate reader, 10 min; percent FRET-ratio fall versus neutral wells. inhibition, % at 12.3 µM. 340,000 compounds, 0.098% hits;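 active means mean replicate inhibition of at least 30% and at least 1% of replicates passing that level; inconclusive means only one of the two criteria is met; inactive means neither criterion is met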;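 further: 0% = median of the neutral control wells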
Runt-CBFb FRET – blocks binding of human RUNX1 Runt domain to CBFb | inhibition, % at 20 µM | Cerulean-Runt/Venus-CBFb FRET ratio 530/480, 1 h | 220,000 compounds, 0.46% hits | Q01196+Q13951;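 active means inhibition over about 50% at 20 µM in the single-dose screen, limit read from the data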;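 further: 0% = DMSO wells and 100% = excess unlabeled CBFb competitor control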
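test system = Cerulean-Runt domain fusion protein, energy donor | probe or stimulus = Venus-CBFb binding partner, 100 nM | incubation = two 1 h room-temperature incubations shielded from light | detection = fluorescence energy transfer, 422 nm excitation, 530/480 nm emission | measure = loss of energy transfer signal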
* = called active by the depositor; u = inconclusive; x = no result given; + = active, no number. Rows were chosen to be rich in hits. Some 1.5% of all compounds tested hit in one or more screens of this group.

SMILES	RanGTP-Impb inh	Hck Nef HTS	Runt-SMMHC FRET	CaV13 FRET inh	Runt-CBFb FRET
CCOC(=O)N1CCN(C(=O)c2cc3c(=O)n4ccccc4nc3s2)CC1	1	x	x	-5	x
COc1ccc(CN(Cc2ccc(OC)cc2)S(=O)(=O)c2ccc(-n3cnnn3)c(C)c2)cc1	27*	11	-1	-7	-2
Cc1ccc(S(=O)(=O)CCC(=O)Nc2cccc(S(=O)(=O)N3CCCCCC3)c2)cc1	x	x	x	-16	x
CCOc1ccccc1C1C(C#N)=C(N)Oc2cc(N)ccc21 (stereo unspecified)	139*	-2	105*	20	12
O=C(c1cccs1)N(Cc1ccccn1)Cc1ccco1	-2	-21	-4	-5	2
N=c1c(C(=O)NCc2ccc(F)cc2)cc2c(=O)n3ccccc3nc2n1Cc1ccco1	3	-5	x	x	69*
Cc1cccn2c(=O)c(/C=C(\C#N)C(=O)NC3CCS(=O)(=O)C3)c(N3CCC(C(N)=O)CC3)nc12 (stereo unspecified)	u	6	63*	+	134*
CCc1ccc(C(=O)COC(=O)C(Cc2ccccc2)NC(=O)c2ccc(Cl)cc2)cc1 (stereo unspecified)	-2	0	-4	-6	-1
CC1(c2nnnn2-c2ccc3c(c2)OCCO3)CCC(=O)N1Cc1cccc(C(F)(F)F)c1 (stereo unspecified)	x	x	x	-10	x
O=C(NCCCO)Nc1ccc2nc(-c3ccco3)c(-c3ccco3)nc2c1	x	2	-321	x	-250
CC1(C)N([O-])c2cc([N+](=O)[O-])ccc2[N+]1=O	x	-122	85*	-12	63*
Cc1ccc(-c2nnc(SCC(=O)O)n2N)cc1	-1	12	1	-4	-1
CCOC(=O)c1cc(-c2ccccc2)nc2nc(N(CC)CC)sc12	45*	x	x	-3	x
Cc1sc2nc3n(c(=O)c2c1C)CCCS3	u	4	-2	x	0
Cc1cccn2c(=O)c(/C=C(\C#N)C(=O)NC3CCS(=O)(=O)C3)c(Oc3ccccc3Cl)nc12 (stereo unspecified)	160*	x	x	-3	x
Cc1cccn2c(=O)c3cc(C#N)c(=N)n(CCN4CCOCC4)c3nc12	87*	13	94*	x	76*
CC(C)(O)C1Cc2cc(/C=C/C(=O)O)c(O)cc2O1 (stereo unspecified)	-3	16	63*	-5	32
COC(=O)Cc1[nH]nc2c1C(C1C=CCCC1)C(C#N)=C(N)O2 (stereo unspecified)	0	3	2	x	0
Cc1c(NC(=S)Nc2ccccc2C(F)(F)F)cccc1[N+](=O)[O-]	-1	-1	3	-3	3
COc1ccc2c3c([nH]c2c1)C1CC2C(CC(O)C(OC)C2C(=O)O)CN1CC3 (stereo unspecified)	28*	11	-8	x	-1
Oc1ccc(C=NNc2nc3ccccc3s2)c(O)c1	x	x	x	-6	x
CSc1ccccc1NC(=O)c1cc2c(=O)n3ccccc3nc2s1	71*	x	x	-8	x
Cn1cc([C@]2(O)C(=O)Nc3ccc(F)cc32)c2ccccc21	x	x	x	-9	x
Cc1cccn2c(=O)c3cc(C(=O)NCc4cccnc4)c(=N)n(C(C)C)c3nc12	183*	161*	79*	13	19
CCOc1ccccc1N(CC(=O)NCc1ccc(OC)cc1)S(C)(=O)=O	-1	-1	-2	x	-2
SMILES	RanGTP-Impb inh	Hck Nef HTS	Runt-SMMHC FRET	CaV13 FRET inh	Runt-CBFb FRET
O=C(O)c1ccccc1C(=O)Nc1ccccc1	2	5	-3	-5	7
CCNCCNC(=O)c1c(O)c2cccc3c2n(c1=O)CCC3	3	3	-6	-5	-1
CC(=O)N1CC=C2C(C#N)=C(N)C(C#N)(C#N)[C@H](c3ccoc3)[C@H]2C1	-4	18	10	-4	8
CC(=O)Nc1ccc(C(=O)N/N=C/c2cc(Br)cc(Br)c2O)cc1	-4	18	42	-3	-4
CC1(C)CC(=O)C2=C(C1)N(c1cccc(O)c1)C1=C(C2)C(=O)CC(C)(C)C1	74*	11	57*	x	34
CCn1c(C)c(C(C)=O)c(N2CCN(c3ccc(F)cc3)CC2)nc1=S	20*	-21	0	-4	23
COC(CNC(=O)c1ccc2nc(-c3cccs3)c(-c3cccs3)nc2c1)OC	43*	5	16	-3	21
Cc1ccc(NC2=CC(=O)CC(c3ccc(Cl)cc3)C2)cc1 (stereo unspecified)	35*	1	0	-4	0
